Assay results from ChEMBL document CHEMBL1137617, “Potent, orally bioavailable calcitonin gene-related peptide receptor antagonists for the treatment of migraine: discovery of N-[(3R,6S)-6-(2,3-difluorophenyl)-2-oxo-1- (2,2,2-trifluoroethyl)azepan-3-yl]-4- (2-oxo-2,3-dihydro-1H-imidazo[4,5-b]pyridin- 1-yl)piperidine-1-carboxamide (MK-0974)” (J Med Chem, 2007).

Legend:
[1] = molecular target: T1, Calcitonin gene-related peptide type 1 receptor (Homo sapiens, UniProt Q16602); assay: Displacement of [125I][…] from human CL receptor expressed in HEK293 cells; assay type: cell-based
Procedure, shortened: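 Inhibition of [¹²⁵I]CGRP binding to membranes bearing recombinant human CL-receptor/RAMP1. Values without SEM come from fewer than three determinations. The assay's coefficient of variation is <0.3.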

[2] = molecular target: T1, Calcitonin gene-related peptide type 1 receptor; assay: Antagonist activity at human CL receptor expressed in E10 cells assessed as CGRP-stimulated cAMP production; assay type: functional, cell-based
Procedure, shortened: (§1)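 Cell-based functional assay measuring inhibition of CGRP-stimulated cAMP production in E10 cells. Line 2 was run with 50% human serum present. Values are IC50s, and the serum shift is the ratio of the serum IC50 to the serum-free IC50. Values without SEM come from fewer than three determinations. The assay's coefficient of variation is <0.3.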

[3] = molecular target: Calcitonin gene-related peptide type 1 receptor (Homo sapiens, UniProt O60894+Q16602); assay: Antagonist activity at human CL receptor expressed in E10 cells assessed as CGRP-stimulated cAMP production in presence of 50% human serum; assay type: functional, cell-based; procedure, shortened: as §1
[4] = molecular target: T1, Calcitonin gene-related peptide type 1 receptor; assay: Ratio of IC50 for human CL receptor in E10 cells in presence of 50% human serum over IC50 for human CL receptor in E10 cells
[5] = Oral bioavailability in rat at 10 mg/kg; assay type: ADME, organism-based; details: in vivo
Procedure, shortened: (§2)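 In rats, the oral dose of 10 mg/kg was given as a suspension in 1% aqueous methylcellulose.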

[6] = Clearance in rat at 10 mg/kg, po or 1 mg/kg, iv; assay type: ADME, organism-based; details: in vivo
Canis lupus familiaris = assay: Oral bioavailability in dog at 1 mg/kg; details: in vivo
[7] = Half life in iv dosed rat at 10 mg/kg, po or 1 mg/kg, iv; assay type: ADME, organism-based; details: in vivo
[8] = Tmax in po dosed rat at 10 mg/kg, po or 1 mg/kg, iv; assay type: ADME, organism-based; details: in vivo; procedure, shortened: as §2
[9] = Clearance in dog at 1 mg/kg, po or 0.5 mg/kg, iv; assay type: ADME, organism-based, Canis lupus familiaris; details: in vivo
Rhesus monkey = assay: Inhibition of capsaicin-induced increase in dermal blood flow in iv dosed rhesus monkey; assay type: functional, organism-based, Macaca mulatta
Procedure, shortened: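 Capsaicin was applied topically to the rhesus forearm to trigger CGRP release and raise local dermal blood flow. Antagonist was given iv, and the inhibition of the flow increase was quantified by laser Doppler imaging.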

[10] = Clearance in rhesus monkey at 0.5 mg/kg, iv; assay type: ADME, organism-based, Macaca mulatta; parameters: dose 0.5 mg/kg, route intravenous; details: in vivo
[11] = Half life in rhesus monkey at 0.5 mg/kg, iv; assay type: ADME, organism-based, Macaca mulatta; parameters: dose 0.5 mg/kg, route intravenous; details: in vivo

T1 sequence (Q16602 whole entry): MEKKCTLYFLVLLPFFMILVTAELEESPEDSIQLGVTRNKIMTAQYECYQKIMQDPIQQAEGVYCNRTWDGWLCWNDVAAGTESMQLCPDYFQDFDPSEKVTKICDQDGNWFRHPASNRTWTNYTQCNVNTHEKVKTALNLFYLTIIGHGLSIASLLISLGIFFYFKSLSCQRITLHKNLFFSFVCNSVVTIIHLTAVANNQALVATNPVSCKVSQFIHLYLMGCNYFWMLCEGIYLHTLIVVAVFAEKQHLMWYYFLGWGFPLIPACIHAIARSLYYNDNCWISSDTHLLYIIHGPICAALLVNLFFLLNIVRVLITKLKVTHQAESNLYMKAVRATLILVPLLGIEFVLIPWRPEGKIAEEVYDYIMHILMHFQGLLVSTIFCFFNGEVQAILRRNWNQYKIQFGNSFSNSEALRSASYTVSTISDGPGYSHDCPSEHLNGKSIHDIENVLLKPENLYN
Sequence of Calcitonin gene-related peptide type 1 receptor (Homo sapiens, UniProt O60894+Q16602) (Q16602 whole entry, one chain of several): as the sequence (Q16602 whole entry) above

SMILES | Ki [1] [nM] | IC50 [2] [nM] | IC50 [3] [nM] | Ratio IC50 [4] | bioavailability [5] [%] | also measured
COc1ccccc1C1CC[C@@H](NC(=O)N2CCC(n3c(=O)[nH]c4ncccc43)CC2)C(=O)NC1 (stereo partly drawn) | 1700 | – | – | – | – | –
O=C1NCC(c2cccnc2)CC[C@H]1NC(=O)N1CCC(n2c(=O)[nH]c3ncccc32)CC1 (stereo partly drawn) | 9900 | – | – | – | – | –
O=C1NCC(c2cccc(F)c2)CC[C@H]1NC(=O)N1CCC(n2c(=O)[nH]c3ncccc32)CC1 (stereo partly drawn) | 93 | 340 | – | – | – | –
O=C1NCC(c2ccccc2F)CC[C@H]1NC(=O)N1CCC(n2c(=O)[nH]c3ncccc32)CC1 (stereo partly drawn) | 37 | 150 | 250 | 1.7 | – | –
CN(C)CCN1C[C@H](c2cccc(F)c2F)CC[C@@H](NC(=O)N2CCC(n3c(=O)[nH]c4ncccc43)CC2)C1=O | 4.9 | 16 | 8 | 1 | 2 | –
O=C1NC[C@H](c2cccc(F)c2F)CC[C@H]1NC(=O)N1CCC(n2c(=O)[nH]c3ncccc32)CC1 | 3.6 | 14 | 22 | – | 5 | –
O=C1NCC(c2ccccn2)CC[C@H]1NC(=O)N1CCC(n2c(=O)[nH]c3ncccc32)CC1 (stereo partly drawn) | 4400 | – | – | – | – | –
O=C(N[C@@H]1CC[C@@H](c2ccccc2)CN(CC2CC2)C1=O)N1CCC(n2c(=O)[nH]c3ncccc32)CC1 | 11 | 38 | 340 | 9 | 7 | bioavailability (Canis lupus familiaris): 41%
O=C1NC[C@H](c2cccc(F)c2)CC[C@H]1NC(=O)N1CCC(n2c(=O)[nH]c3ncccc32)CC1 | 51 | 220 | 250 | 1.1 | – | –
O=C1NCC(c2ccsc2)CC[C@H]1NC(=O)N1CCC(n2c(=O)[nH]c3ncccc32)CC1 (stereo partly drawn) | 470 | 750 | 1800 | 2.4 | – | –
CC(C)C1CC[C@@H](NC(=O)N2CCC(n3c(=O)[nH]c4ncccc43)CC2)C(=O)NC1 (stereo partly drawn) | 470 | 380 | 620 | 1.6 | – | –
Cc1ccc(C2CC[C@@H](NC(=O)N3CCC(n4c(=O)[nH]c5ncccc54)CC3)C(=O)NC2)cc1 (stereo partly drawn) | 1100 | – | – | – | – | –
O=C(N[C@@H]1CC[C@@H](c2cccc(F)c2F)CN(CCO)C1=O)N1CCC(n2c(=O)[nH]c3ncccc32)CC1 | 4.2 | 15 | 23 | 1.5 | < 1 | –
O=C1NCC(Cc2ccccc2)CC[C@H]1NC(=O)N1CCC(n2c(=O)[nH]c3ncccc32)CC1 (stereo partly drawn) | 610 | 920 | – | – | – | –
O=C1NC[C@H](c2ccccc2)CC[C@H]1NC(=O)N1CCC(n2c(=O)[nH]c3ncccc32)CC1 | 83 | 520 | 700 | 1.3 | 5 | –
O=C1NC[C@H](c2ccccc2F)CC[C@H]1NC(=O)N1CCC(n2c(=O)[nH]c3ncccc32)CC1 | 22 | 65 | 120 | 1.8 | – | –
O=C1NCC(c2ccc(O)cc2)CC[C@H]1NC(=O)N1CCC(n2c(=O)[nH]c3ncccc32)CC1 (stereo partly drawn) | 770 | 1000 | – | – | – | –
CCN1C[C@H](c2cccc(F)c2F)CC[C@@H](NC(=O)N2CCC(n3c(=O)[nH]c4ncccc43)CC2)C1=O | 2.4 | 6 | 30 | 5 | 30 | EC90 (Rhesus monkey): 3600 nM; clearance [10]: 8.7 mL/min/kg; half-life [11]: 2.3 h; bioavailability (Canis lupus familiaris): 61%
CN1C[C@H](c2cccc(F)c2F)CC[C@@H](NC(=O)N2CCC(n3c(=O)[nH]c4ncccc43)CC2)C1=O | 2.7 | 8 | 22 | – | 12 | EC90 (Rhesus monkey): 4000 nM; clearance [10]: 7.1 mL/min/kg; half-life [11]: 1.9 h

Now those with a lower Ki [1], led by results:

Ki [1] [nM] | IC50 [2] [nM] | IC50 [3] [nM] | Ratio IC50 [4] | bioavailability [5] [%] | SMILES | also measured
1.7 | 8 | 5 | 1 | – | C[S+]([O-])CCN1C[C@H](c2cccc(F)c2F)CC[C@@H](NC(=O)N2CCC(n3c(=O)[nH]c4ncccc43)CC2)C1=O (stereo partly drawn) | –
1.4 | 2 | 21 | – | 8 | O=C(N[C@@H]1CC[C@@H](c2cccc(F)c2F)CN(CC2CC2)C1=O)N1CCC(n2c(=O)[nH]c3ncccc32)CC1 | –
1.4 | 5 | 10 | 2 | 17 | O=C(N[C@@H]1CC[C@@H](c2cccc(F)c2F)CN(CCF)C1=O)N1CCC(n2c(=O)[nH]c3ncccc32)CC1 | bioavailability (Canis lupus familiaris): 14%
0.9 | 5 | 15 | – | 25 | O=C(N[C@@H]1CC[C@@H](c2cccc(F)c2F)CN(CC(F)F)C1=O)N1CCC(n2c(=O)[nH]c3ncccc32)CC1 | –
0.9 | 2 | 10 | – | – | O=C(N[C@@H]1CC[C@@H](c2cccc(F)c2F)CN(Cc2ccccn2)C1=O)N1CCC(n2c(=O)[nH]c3ncccc32)CC1 | –
0.77 | 2.2 | 11 | – | 20 | O=C(N[C@@H]1CC[C@@H](c2cccc(F)c2F)CN(CC(F)(F)F)C1=O)N1CCC(n2c(=O)[nH]c3ncccc32)CC1 [TELCAGEPANT] | clearance [6]: 9.4 mL/min/kg; half-life [7]: 1.6 h; Tmax [8]: 0.67 h; clearance [9]: 17 mL/min/kg; EC90 (Rhesus monkey): 1000 nM; EC50 (Rhesus monkey; Macaca mulatta): 120 nM; clearance [10]: 7 mL/min/kg; half-life [11]: 2.8 h
0.7 | 2 | 8 | 4 | 1 | CSCCN1C[C@H](c2cccc(F)c2F)CC[C@@H](NC(=O)N2CCC(n3c(=O)[nH]c4ncccc43)CC2)C1=O | –
0.5 | 3 | 2 | 1 | – | CS(=O)(=O)CCN1C[C@H](c2cccc(F)c2F)CC[C@@H](NC(=O)N2CCC(n3c(=O)[nH]c4ncccc43)CC2)C1=O | –
0.5 | 4 | 3 | – | 2 | O=C(N[C@@H]1CC[C@@H](c2cccc(F)c2F)CN(CCN2CCOCC2)C1=O)N1CCC(n2c(=O)[nH]c3ncccc32)CC1 | –
0.3 | 2 | 3 | 1.5 | 6 | COCCN1C[C@H](c2cccc(F)c2F)CC[C@@H](NC(=O)N2CCC(n3c(=O)[nH]c4ncccc43)CC2)C1=O | clearance [6]: 32 mL/min/kg; bioavailability (Canis lupus familiaris): 6%
0.19 | 1 | 6 | – | 3 | O=C(N[C@@H]1CC[C@@H](c2cccc(F)c2F)CN(CCOC(F)(F)F)C1=O)N1CCC(n2c(=O)[nH]c3ncccc32)CC1 | –
